# A selection: hits, their analogues and other compounds. The true share with any hit is near 1.3%.
# PfG6PD inh = PfG6PD (Plasmodium falciparum) enzyme inhibition; inhibition, % at 20 µM; 350,000 tested, 0.78% active; AID 504690; PfGluPho enzyme, NADPH resazurin-diaphorase fluorescence;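 active means inhibition reaching at least a set limit at 20 µM in the primary screen, cut at about 59% in these data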;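 further: 0% = DMSO wells with substrate and 100% = DMSO wells lacking glucose-6-phosphate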
# G6PDH CS = L. mesenteroides G6PDH inhibition counter-screen | inhibition, % at 5 µM | 200,000 tested, 0.12% active | AID 1020 | Purified L. mesenteroides G6PDH, diaphorase/resazurin coupled fluorescence, 45 min; in the data active means inhibition above about 50%
# Diaphorase act = diaphorase activation or chemical reduction counter-screen; Diaphorase/resazurin coupled assay, resorufin fluorescence, 16 min; hits give high values; 1 = vehicle wells, 0 = NADH-free wells; activation factor at 20 µM; 190,000 tested, 0.005% active;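 active means diaphorase activity raised at least twofold by the compound at 20 µM; inactive means activation factor below 2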
#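 Test system: Clostridium kluyveri diaphorase, purified enzyme; input: enzyme 0.07 U/mL final; buffer or medium: 50 mM HEPES pH 7.4 with 4.542 mM MgCl2, 0.005% Tween 20; also added: 0.114 mM NADH and 0.1 mM resazurin, final amounts; schedule: 16 min enzyme reaction, ambient temperature; technique: fluorescence of resorufin, 544 nm excitation, 590 nm emission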
# HKDC1 inhibitor = inhibitors of human hexokinase HKDC1; inhibition, % at 20 µM; 340,000 tested, 0.16% active; recombinant HKDC1, G6PDH/diaphorase resazurin coupled fluorescence;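 active means inhibition above about 35% when tested at 20 µM, limit read from the data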;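 further: plate controls were DMSO wells with enzyme for no effect and DMSO wells lacking enzyme for full effect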
#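 Test system: HK5 enzyme. Quantity: 5 µg/mL HK5 final. Reagent: glucose and ATP substrates. Schedule: 90 min reaction incubation at room temperature, dark. Technique: resazurin-to-resorufin fluorescence via G6PDH and diaphorase coupling, 525/613 nm. Control set: DMSO wells with and without enzyme mix.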
# Diaphorase inh = diaphorase inhibition or chemical oxidation counter-screen; diaphorase resazurin-to-resorufin fluorescence, NADH, 16 min; bacterial (C. kluyveri) enzyme, not human; inhibition, % at 20 µM; 190,000 tested, 0.69% active; AID 1217;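 active means primary screen inhibition at 20 µM above a set limit, cut at about 50% in these data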;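 further: plate controls were DMSO with full reaction for no effect and wells lacking NADH for full effect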
#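 Assay system: diaphorase enzyme from Clostridium kluyveri; Input: enzyme working solution with 0.14 U/mL diaphorase; Timing: 16 min at room temperature; Technique: resorufin fluorescence, excitation 544 nm, emission 590 nm; Benchmarks: positive control minus NADH, DMSO neutral control.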
# The depositor's hits bear a star; nt = not tested or not shown.
SMILES,PfG6PD inh,G6PDH CS,Diaphorase act,HKDC1 inhibitor,Diaphorase inh
O=C(COc1ccccc1)Nc1nc(-c2cccs2)cs1,18,-3,0.7,-2,28
CN=C1C([N+](=O)[O-])=CC=C2C1=NC1(CCCCC1)N2O,-14,40,0.3,-12,72*
C/C(=N\NC(=O)c1c(C)nc2ccccn12)c1ccccc1F,-13,nt,nt,0,nt
O=C1CCCCC1Nc1ccc2ccccc2c1 (stereo not drawn),-2,nt,nt,10,nt
CC1(C)Cc2c(sc(NC(=S)NC(=O)c3ccccc3)c2C(=O)O)CO1,-12,9,0.2,1,78*
CCc1ccc2[nH]c(=O)c(C(c3nnnn3CCOC)N3CCN(c4ccc(F)cc4)CC3)cc2c1 (stereo not drawn),8,5,0.8,2,24
CCc1ccc(CNC(=O)C2CCCN(c3nn4c(=O)cc(C)nc4s3)C2)cc1 (stereo not drawn),5,nt,nt,-5,nt
Cc1oc2c(c1C(=O)N1CCC(C)CC1)C(=O)c1ccccc1C2=O,-8,56*,0.8,12,18
Cc1ccc(C)c(/C=N/n2cc(-c3ccccc3)[nH]c2=S)c1,28,-8,0.2,-5,76*
O=C(NCCCN1CCOCC1)c1ccc2c(c1)N(Cc1c(F)cccc1Cl)C(=O)CS2,-7,nt,nt,-5,nt
CCCCNC(=O)Oc1cc(CCl)on1,nt,7,0.3,nt,70*
CCCCNC(=O)c1ccc2nc(-c3ccco3)c(-c3ccco3)nc2c1,44,-28,0.5,19,53*
COc1ccccc1/C=N/Nc1cc(N(C)C)nc(N(C)C)n1,32,37,0.5,3,53*
CN(CC(=O)Nc1ccccc1Cl)C(=O)Cn1cc(C(F)(F)F)cc(Cl)c1=O,9,nt,nt,-5,nt
CC(C(=O)NCC(=O)Nc1ccc(F)c(F)c1F)N1CCN(Cc2ccc(C#N)cc2)CC1 (stereo not drawn),8,nt,nt,9,nt
Cc1cccc(C2NC(=O)c3c(sc(C)c3C)N2)c1O (stereo not drawn),14,4,0.9,-5,15
COc1ccccc1NC(=O)c1cccc2c(Br)cccc12,28,nt,nt,-3,nt
CC(=O)Nc1ccc2c(c1)C(=O)c1cccc(C(=O)O)c1-2,10,nt,nt,-1,nt
Oc1ccc(/C=N/Nc2nccnc2Cl)c(O)c1,-24,2,0.7,-5,30
O=c1cc(SCc2ccccc2)nc[nH]1,10,nt,nt,-6,nt
O=C(NCc1cc2ccccc2[nH]1)C1CCC(=O)N(CCCN2CCCC2=O)C1 (stereo not drawn),-3,nt,nt,5,nt
O=[N+]([O-])c1ccccc1-c1ccc(C(=S)N2CCCCC2)o1,28,nt,nt,-4,nt
COc1ccc(C(=O)N/N=C/c2c[nH]c3ccccc23)cc1,7,nt,nt,-1,nt
CCCn1ncc([C@@H]2C[C@H]3CN(Cc4cccc(Cl)c4)C(=O)[C@]34CCCN24)c1C,-5,3,0.4,8,60*
O=C(NCCO)c1cc2ccccc2cc1O,33,-2,0.5,-1,52*
SMILES,PfG6PD inh,G6PDH CS,Diaphorase act,HKDC1 inhibitor,Diaphorase inh
CCn1c(=O)c(-[n+]2ccccc2)c(O)c2ccccc21,38,-14,0.5,-5,53*
CCN(CC)S(=O)(=O)c1ccc(O)c(C(=O)OCC(=O)N2CCCc3ccccc32)c1,11,nt,nt,nt,nt
Cc1nn(-c2cccc(Cl)c2)c2nc(-c3ccco3)cc(C(=O)O)c12,-11,7,0.7,2,34
N#Cc1c(-c2cccc(Cl)c2)[nH]c(=S)[nH]c1=O,-14,nt,nt,0,nt
N#CCCn1cc(/C=C2\NC(=S)N(c3ccccc3)C2=O)c(-c2ccc(F)cc2)n1,-7,16,0.2,-4,85*
COc1cc(CN2CCNC(=O)C2CC(=O)O)cc(OC)c1 (stereo not drawn),-7,-1,0.2,-9,85*
O=C(O)c1ccc(Cl)c2c1C1C=CCC1C(c1ccccn1)N2 (stereo not drawn),nt,13,0.4,nt,56*
COC(=O)c1sccc1NC(=O)Nc1ccc(F)cc1F,1,nt,nt,4,nt
Cc1ccc(C(=O)N2CCN3C(=O)c4ccccc4C23c2ccc(Cl)cc2)cc1 (stereo not drawn),-14,0,0.8,7,22
CCOC(=O)N1CCN(C2=Nc3cccc4cccc2c34)CC1,17,58*,0.7,6,34
Cc1cc(O)c(C=O)c2c1C(=O)Oc1c(CO)c(O)c3c(c1O2)C(O)OC3=O (stereo not drawn),25,21,0.3,37*,75*
O=C(Nc1scc(-c2ccccc2)c1C(=O)O)c1ccc(F)cc1,55,nt,nt,9,nt
O=C(NNC(=S)NC(=O)c1cccs1)c1cccnc1,-19,-2,0.4,-2,57*
COC(=O)[C@@]1(Cc2ccc(F)cc2)[C@H]2c3cc(C(=O)N4CCCC4)n(CCc4ccc(O)c(O)c4)c3C[C@H]2CN1C(=O)c1ccccc1,nt,25,0.5,nt,52*
Cc1cc(C(=O)N/N=C/c2ccc(O)c(O)c2O)c(C)n1-c1ccccc1,48,-3,0.1,18,89*
Cc1ccc2[nH]c(=O)c(C(c3nnnn3CC3CCCO3)N3CCCc4ccccc43)cc2c1 (stereo not drawn),27,14,0.2,6,80*
CC1=Nc2nc(N3CCCCC3)c(C#N)c3c4c(nc(c23)N1)N(c1ccc(C(C)C)cc1)C(=O)C4,-8,12,0.2,-4,81*
CCOC(=O)c1nn(-c2ccc(F)cc2)c(=O)c2c(N)scc12,23,51*,0.7,7,32
O=c1c(O[C@@H]2O[C@H](CO)[C@@H](O)[C@H](O)[C@H]2O)c(-c2ccc(O)c(O)c2)oc2cc(O)cc(O)c12,nt,34,0.2,nt,77*
Cc1nc(N2CCCCC2)c2sc(=S)n(C)c2n1,1,-31,0.8,-4,21
Cc1cc(C)c(S(=O)(=O)/N=C2/C=C(Sc3ncn[nH]3)C(=O)c3ccccc32)cc1C,109*,51*,0.5,64*,50
COc1ccccc1CN1CCNC(=O)C1CC(=O)N(C)C1CCOCC1 (stereo not drawn),-2,nt,nt,nt,nt
O=C(N/N=C/c1ccco1)c1cccc(N2Cc3ccccc3C2)c1,17,12,0.4,11,60*
NC(=S)NN=C1c2cc(Cl)ccc2-c2c1cc(Cl)cc2[N+](=O)[O-],4,nt,nt,-24,nt
Cc1ccc(-n2c(N)c(C(=O)N3CCCCC3)sc2=S)cc1,41,3,0.9,-4,10
SMILES,PfG6PD inh,G6PDH CS,Diaphorase act,HKDC1 inhibitor,Diaphorase inh
O=C(CSc1nnc(CCCN2C(=O)c3cccc4cccc(c34)C2=O)n1-c1ccccc1)NCCCN1CCOCC1,-3,1,0.5,9,55*
CC1CCN(S(=O)(=O)c2nnc(NC(=O)c3cccc([N+](=O)[O-])c3)s2)CC1,113*,nt,nt,6,nt
COc1ccc(Nc2nc3[nH]c(=O)cc(O)c3s2)cc1,42,20,0.3,3,69*
COc1ccc(CN2C(=O)c3cccnc3C2=O)cc1S(=O)(=O)N(C)c1ccc(C)cc1,-4,nt,nt,4,nt
Oc1ccc(-c2nccs2)cc1,0,nt,nt,1,nt
CC(=O)OCCCNc1cc(SCc2ccco2)c2nonc2c1[N+](=O)[O-],54,-13,0.1,9,87*
